Screening data (PubChem)
FGF22 binding-1: shifts melting point of recombinant human FGF22 | Q9HCT0 | recombinant FGF22 thermal shift, SYPRO orange fluorescence; percent of sucrose octasulfate shift, DMSO zero | activity (Tm shift, normalised), % at 9.99 µM | 1.5% of 340,000 active | AID 651658;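 active means mean Tm shift, scaled 0 neutral to 100 positive control, at about 1.3% or above, every replicate too, limit read from the data; inconclusive means no clear call, values can overlap the other calls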
Target sequence (Q9HCT0 whole entry, looked up): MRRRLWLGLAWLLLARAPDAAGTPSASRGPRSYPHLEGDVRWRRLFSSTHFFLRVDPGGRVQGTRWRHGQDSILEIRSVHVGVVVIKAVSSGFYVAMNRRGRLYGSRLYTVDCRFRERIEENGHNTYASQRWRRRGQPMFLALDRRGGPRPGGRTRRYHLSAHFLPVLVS
miR122 inh: blocks miR-122 activity in Huh7 sensor cells. 0.3% of 340,000 active. AID 602342. activation (reporter increase), % at 12.5 µM. Huh7 miR-122 Renilla luciferase sensor, 48 h; neutral wells = 0, positive control = 100;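 active means mean replicate activation score at least 90 and every replicate individually at or above 90; inconclusive means only one of the two criteria met; inactive means neither criterion met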;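 further: higher luciferase means less miR-122 activity so hits act as miR-122 inhibitors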
S100A4 inh HTS: inhibitors of human S100A4 binding to myosin IIA peptide | S100A4/TAMRA-MyoIIA peptide fluorescence polarization | inhibition, % at 10.7 µM | 0.14% of 360,000 active | AID 652163 | P26447;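 active means mean inhibition of at least 70% across replicates, with every replicate also reaching that level; inconclusive means mean inhibition reaches 70% but some replicates fall short; inactive means mean inhibition below 70%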
Target sequence (P26447 whole entry, looked up): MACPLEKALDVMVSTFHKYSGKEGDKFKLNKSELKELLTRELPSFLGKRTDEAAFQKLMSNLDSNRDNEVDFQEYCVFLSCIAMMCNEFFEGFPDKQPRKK
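Material: human S100A4 monomer with TAMRA-labelled myosin IIA peptide; buffer or medium: HEPES pH 7.2 with CaCl2, KCl, NaCl, DTT, Triton; compound dosing: one concentration per compound; schedule: 5 min incubation before reading; benchmarks: neutral control DMSO, positive control TFP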
E-selectin induc: E-selectin induction on HUVECs; P16581; HUVEC E-selectin immunofluorescence imaging; normalized: neutral wells 0, TNF-alpha wells 100; activation, % at 7.58 µM; 0.37% of 260,000 active;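 active means mean E-selectin-positive cell signal at least 10% of the positive control, reached in at least 60% of replicates, without over 20% cell loss; inconclusive means no rule given, readout overlaps actives, possibly toxicity-flagged; inactive means the rest, including those meeting only one limit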
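Assay system: HUVEC primary endothelial cells. Input: 3,000 HUVEC seeded per well. Doses: one compound dose added by pin transfer. Read-out basis: % PE-positive cells. Benchmarks: TNF-alpha high, DMSO low. Detection: immunofluorescence imaging. Buffer or medium: EGM-2, gelatin.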
SIRT5 block: inhibitors of human sirtuin-5 desuccinylase | Q9NXA8 | Purified SirT5, succinyl-peptide AMC, trypsin-coupled fluorescence | inhibition, % at 15 µM | 1.1% of 330,000 active | AID 652115; in the data active means inhibition above about 15%; inconclusive means no clear call, values can overlap the other calls
Target sequence (Q9NXA8 whole entry, looked up): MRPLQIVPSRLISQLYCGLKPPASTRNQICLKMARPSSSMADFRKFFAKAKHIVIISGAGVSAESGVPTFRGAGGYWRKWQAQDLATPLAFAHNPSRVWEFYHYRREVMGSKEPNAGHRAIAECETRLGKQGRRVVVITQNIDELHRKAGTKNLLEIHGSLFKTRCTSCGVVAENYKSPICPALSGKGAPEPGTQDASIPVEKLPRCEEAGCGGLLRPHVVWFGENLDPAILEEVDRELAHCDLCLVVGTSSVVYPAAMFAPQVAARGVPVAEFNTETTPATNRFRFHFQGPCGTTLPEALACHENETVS
FGF22 binding-2: FGF22 (human) binding in thermal shift; AID 720646; thermal shift activity, °C (ΔTm) at 38 µM; 2% of 1,000 active; recombinant FGF22 thermal shift, SYPRO orange fluorescence; shares compounds with FGF22 binding-1;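 active means fitted rise in melting shift crosses a set limit at or below the top valid dose tested; inconclusive means flat fit at mid-level activity, or a poor quality fit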
SYPRO no-protein: compound-only SYPRO artifact for FGF22 binders; shares compounds with FGF22 binding-1; compound-only SYPRO orange thermal shift counter-screen, no protein; AC50, µM (titrated, usually from 38 µM); 2% of 1,000 active; AID 743019;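 active means rising signal whose fitted curve reaches the 0.54 level within the top valid dose, showing a melting point, actives reach about 13 µM in these data; inactive means the rest, including activity in the opposite direction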; further: value is where the raw curve crosses a fixed level and not half-maximal
An asterisk follows results filed as active; i = inactive; ? = inconclusive; . = not tested or not shown; ! = not confirmed by another sample; [ ] = another dose, or the depositor's remark. Only some compounds are listed: those with a hit (about 2.5% of all), similar ones and a draw of the others.

SMILES	FGF22 binding-1	miR122 inh	S100A4 inh HTS	E-selectin induc	SIRT5 block	FGF22 binding-2	SYPRO no-protein
O=C(O)CCC(=O)Nc1ccc(F)cc1	.	-6	.	.	.	.	.
CC1(C)CCC(=O)N2CC[C@H]3C[C@H](OC(=O)Nc4ccccc4)C[C@@H]1[C@H]32	2.1*	-3	14	0	.	-0.13	i
O=C(C1CCCC1)N1CC2(C1)[C@H](c1ccccc1)[C@@H](CO)N2CC1CC1	1.6*	.	-5	0	-4	0.056[42 µM]	i
Cc1ccc(S(=O)(=O)Nc2ccc3c(c2)C(=O)N([C@H](C)CO)C[C@H](C)[C@@H](CN(C)S(=O)(=O)c2ccccc2)OCCCC[C@H](C)O3)cc1	.	4[16.7 µM]	-2	0	9	.	.
COc1ccc(/C=N/Nc2ccc([N+](=O)[O-])cc2)cc1O	1.8*	.	2	0	-5	.	i
O=C(c1ccc2c(c1)OCO2)N1CC(=O)N2[C@H](C1)[C@H](c1ccc(C#CCC3CCCC3)cc1)[C@@H]2CO	2.3*	.	-2	-1	24*	0.049	i
O=C(COc1ccc2c(c1)oc(=O)c1ccccc12)NC(Cc1ccc(Cl)cc1)C(=O)O (centres undefined)	1.6*	-4	-1	.	-17	0.008	i
C[C@H](NC(=O)C[C@@H]1CC[C@@H]2[C@H](COC[C@@H](O)CN2C(=O)Nc2cccc(Cl)c2)O1)c1ccccc1	1.5*	-8[16.7 µM]	.	0	.	-0.005	i
C[C@@H]1CN([C@@H](C)CO)S(=O)(=O)c2ccc(-c3cccc(C#N)c3)cc2O[C@@H]1CN(C)C(=O)Nc1cc(F)ccc1F	1.3*	28[16.7 µM]	4	0	2	.	i
COc1ccc(Nc2nc(N)nc(CSc3nnc(N)s3)n2)cc1	.	-9	.	.	.	.	.
COc1ccccc1NS(=O)(=O)c1cccc(NC(=O)c2cc3ccccc3oc2=O)c1	1.8*	.	2	0	-4	-0.009	i
C[C@H](CO)N1C[C@H](C)[C@H](CN(C)S(=O)(=O)c2ccc(F)cc2)Oc2cc(C#Cc3ccncc3)ccc2S1(=O)=O	0	-3[16.7 µM]	-4	.	0	.	.
COC(=O)[C@H]1[C@H](CO)[C@H]2Cn3c(ccc(-c4ccc(F)cc4)c3=O)[C@H]2N1C(=O)C1CCC1	0	.	1	0	-4	.	.
CCOc1ccc(NS(=O)(=O)c2ccc(C(=O)NNC(=O)c3ccccc3O)cc2)cc1	1.4*	.	13	0	0	0.018	i
COc1cccc(NC(=O)OCCN2CCN(Cc3ccccc3)CCC2=O)c1	1.5*	-2	-7	0	-8	0.16	i
C[C@@H]1CN([C@H](C)CO)C(=O)Cc2cc(NS(C)(=O)=O)ccc2O[C@@H]1CN(C)Cc1ccc(C(=O)O)cc1	39*	2[16.7 µM]	0	0	0	0.04[42 µM]	i
CCCSc1ncnc2[nH]ncc12	46*	-3	2	1	-2	0.1	i
O=C(CN1CCCC1)Nc1ccc(OC(F)(F)F)cc1	26*	1	0	.	-2	0.11	i
CS(=O)(=O)N1CC(=O)N2[C@H](CO)[C@@H](c3ccc(C#CCc4ccccc4)cc3)[C@H]2C1	1.3*	.	-4	0	-1	0.098	i
O=C(C1CC1)N1CC2(C1)[C@H](c1ccccc1)[C@@H](CO)N2C(=O)c1cccnc1	0	.	-7	0	-1	.	.
CC1=C2[C@@H](c3ccccc3)OB(O)C[C@@H]2n2c(=O)n(-c3ccccc3)c(=O)n2C1	1.3*	.	14	.	2	-0.18	i
CCOC(=O)[C@@H]1[C@H]2COc3cc(OC)ccc3[C@H]2N2C(=O)N(c3ccc(C)cc3)C(=O)[C@]12C	1.6*	-3	1	0	.	0.055	i
CCc1nnc(NS(=O)(=O)c2ccc(NC(=S)NC(=O)/C=C/c3ccc([N+](=O)[O-])cc3)cc2)s1	2.5*	1	-2	0	3	-0.005	i
CN=C1NN=C(c2cc(C)n(-c3c(C)n(C)n(-c4ccccc4)c3=O)c2C)CS1	1.6*	-3	-3	.	-2	0.13	i
C[C@H](CO)N1C[C@H](C)[C@@H](CN(C)C(=O)Nc2ccc(C(F)(F)F)cc2)Oc2ccc(NC(=O)Nc3cccc4ccccc34)cc2CC1=O	0	-5[16.7 µM]	3	15	1	.	.
SMILES	FGF22 binding-1	miR122 inh	S100A4 inh HTS	E-selectin induc	SIRT5 block	FGF22 binding-2	SYPRO no-protein
CCN(CC)c1ccc(/C=N/NC(=O)c2c[nH]c3ccccc23)cc1	1.8*	.	-2	0	0	-0.099	i
CCN(CC)c1ccc(/C=N/N2CCN(Cc3ccccc3Cl)CC2)c(O)c1	0	-1	-4	.	0	.	.
CO[C@H]1CN(C)C(=O)c2cc(NS(=O)(=O)c3ccc(Cl)cc3)ccc2OC[C@H](C)N(C)C[C@@H]1C	.	.	5	0	1	.	.
COc1ccc(/C(O)=C/C(=O)C(=O)NNC(=O)c2ccccc2)cc1	29*	0	1	.	-3	0.091	i
Cc1ccccc1-c1ccc2c(c1)O[C@H](CN(C)CC1CC1)[C@H](C)CN([C@H](C)CO)S2(=O)=O	1.5*	13[16.7 µM]	15	-2	-3	0.14	i
O=C(NCc1ccc(F)cc1)C(c1ccccc1)N(C(=O)c1csnn1)c1ccccc1 (centres undefined)	-1	2	-4	1	-5	.	.
COc1ccc2c3c(n(C)c2c1)[C@H](CO)N(Cc1ccccc1)CC31CN(C(=O)C2CC2)C1	0	.	.	-1	.	.	.
COC(=O)c1c(N)[nH]c(C(=O)c2ccccc2)c1-c1ccc(Br)cc1	0	.	2	0	-4	.	.
O=C(O)C[C@@H]1CC[C@H](NC(=O)Nc2ccccc2)[C@@H](CO)O1	0	.	-39	0	1	.	.
O=C(O)c1ccc(N2C(=O)/C(=C/C=C/c3ccccc3)SC2=S)cc1	0	.	-10	.	5	.	.
Cc1cc(C)cc(NS(=O)(=O)c2cc3[nH]c(=O)c(=O)[nH]c3cc2C)c1	1.7*	-1	6	0	-1	0.031	i
COc1ccccc1CNC(=O)C[C@H]1CC[C@H]2[C@@H](COC[C@H](O)CN2C(=O)Nc2ccc(Cl)cc2)O1	0	-2[16.7 µM]	9	0	-1	.	.
C/C=C/c1ccccc1[C@@H]1[C@@H](C#N)N(C(C)=O)[C@@H]1CO	1.3*	.	-5	0	-4	-0.004[42 µM]	i
O=C(NCCc1ccc2c(c1)OCCO2)c1cccc(F)c1	1.6*	.	0	-1	2	-0.047	i
C[C@@H]1CN([C@@H](C)CO)C(=O)c2cccc(NC(=O)c3ccncc3)c2O[C@@H]1CN(C)S(C)(=O)=O	0	-1[16.7 µM]	-1	.	2	.	.
C[C@@H]1CN([C@@H](C)CO)C(=O)c2cc(NS(C)(=O)=O)ccc2O[C@H]1CN(C)C(=O)Nc1ccccc1	0	-8[16.7 µM]	8	-15	3	.	.
